Laboratory results reported in ChEMBL document CHEMBL4261575, “Structure-guided approach identifies a novel class of HIV-1 ribonuclease H inhibitors: binding mode insights through magnesium complexation and site-directed mutagenesis studies” (Medchemcomm, 2018).
Activity calls are given as the source filed them. No cut-off for these calls is given here.

What was measured:
[1] = biological target: Human immunodeficiency virus type 1 reverse transcriptase (Human immunodeficiency virus 1, UniProt Q72547); assay: Inhibition of HIV1 reverse transcriptase RNase H activity using 18-nucleotide 3'-fluorescein-labeled RNA/5'-[…]-labeled DNA hybrid as substrate after 1 hr by fluorescence assay
Summary of the method: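 Polymerase-independent RNase H assay with 20 ng wild-type RT in 50 mM Tris-HCl pH 7.8, 6 mM MgCl2, 1 mM DTT and 80 mM KCl. Substrate was 0.25 μM RNA/DNA hybrid with a fluorescein-labelled RNA and a dabcyl-labelled DNA. Inhibitor was diluted in water over increasing concentrations. Incubation 1 h at 37 °C, stopped with EDTA, read at 490/528 nm. IC50 was averaged over three independent experiments.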

[2] = biological target: Human immunodeficiency virus type 1 reverse transcriptase (Human immunodeficiency virus 1) (UniProt Q72547); assay: Inhibition of HIV1 reverse transcriptase RNase H activity using 18-nucleotide 3'-fluorescein-labeled RNA/5'-[…]-labeled DNA hybrid as substrate assessed as remaining activity at 100 uM after 1 hr by fluorescence assay relative to control
Summary of the method: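 Wild-type RT (20 ng) RNase H reaction in Tris-HCl pH 7.8 buffer with 6 mM MgCl2, 1 mM DTT and 80 mM KCl. Substrate was 0.25 μM fluorescein/dabcyl RNA/DNA hybrid, with compound at 100 μM. Incubation 1 h at 37 °C, EDTA stop, fluorescence at 490/528 nm. Activity is given as percentage of control.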

[3] = biological target: Human immunodeficiency virus type 1 reverse transcriptase (Human immunodeficiency virus 1, UniProt Q72547, N474A); assay: Inhibition of HIV1 group M subtype B reverse transcriptase p66 N474A mutant RNase H activity using 18-nucleotide 3'-fluorescein-labeled RNA/5'-[…]-labeled DNA hybrid as substrate after 1 hr by fluorescence assay; set-up: species or system HIV-1 group M
Summary of the method: (§1)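 Mutations were introduced into the p66 subunit of subtype B RT. Enzyme amounts were set within the linear range: R448A 37.5 ng, N474A 62.5 ng, A502F 100 ng, R557A 75 ng. Buffer was 50 mM Tris-HCl pH 7.8, 6 mM MgCl2, 1 mM DTT, 80 mM KCl, with 0.25 μM fluorescein/dabcyl hybrid and water-diluted inhibitor. Incubation 1 h at 37 °C, EDTA stop, read at 490/528 nm.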

[4] = biological target: Human immunodeficiency virus type 1 reverse transcriptase (Human immunodeficiency virus 1, UniProt Q72547, R557A); assay: Inhibition of HIV1 group M subtype B reverse transcriptase p66 R557A mutant RNase H activity using 18-nucleotide 3'-fluorescein-labeled RNA/5'-[…]-labeled DNA hybrid as substrate after 1 hr by fluorescence assay; set-up: species or system HIV-1 group M; summary of the method: as §1
[5] = biological target: Human immunodeficiency virus type 1 reverse transcriptase (Human immunodeficiency virus 1, UniProt Q72547, R448A); assay: Inhibition of HIV1 group M subtype B reverse transcriptase p66 R448A mutant RNase H activity using 18-nucleotide 3'-fluorescein-labeled RNA/5'-[…]-labeled DNA hybrid as substrate after 1 hr by fluorescence assay; set-up: species or system HIV-1 group M; summary of the method: as §1
[6] = Selectivity ratio of IC50 for HIV1 group M subtype B reverse transcriptase p66 N474A mutant RNase H activity to IC50 for HIV1 reverse transcriptase RNase H activity
[7] = Selectivity ratio of IC50 for HIV1 group M subtype B reverse transcriptase p66 A502F mutant RNase H activity to IC50 for HIV1 reverse transcriptase RNase H activity
[8] = Selectivity ratio of IC50 for HIV1 group M subtype B reverse transcriptase p66 R557A mutant RNase H activity to IC50 for HIV1 reverse transcriptase RNase H activity
[9] = Selectivity ratio of IC50 for HIV1 group M subtype B reverse transcriptase p66 R448A mutant RNase H activity to IC50 for HIV1 reverse transcriptase RNase H activity
[10] = biological target: Human immunodeficiency virus type 1 reverse transcriptase (Human immunodeficiency virus 1, UniProt Q72547, A502F); assay: Inhibition of HIV1 group M subtype B reverse transcriptase p66 A502F mutant RNase H activity using 18-nucleotide 3'-fluorescein-labeled RNA/5'-[…]-labeled DNA hybrid as substrate after 1 hr by fluorescence assay; set-up: species or system HIV-1 group M; summary of the method: as §1
[11] = Binding affinity to Mg2+ at 3 x 10^-5 M to 8 x 10^-5 M by UV-Vis spectrophotometric method
Summary of the method: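 UV-vis spectrophotometric titration of the compound in absolute ethanol with MgCl2, read in a quartz cuvette with a 1 cm path. MgCl2 was diluted in absolute ethanol to 13 stock solutions spanning 4 10–5 to 0.2 M (stock concentrations). Spectra were recorded across increasing Mg2+ levels, and isosbestic points were used to judge complexation equilibria. Each experiment was done in triplicate.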

[12] = system: Human immunodeficiency virus 1; assay: Antiviral activity against HIV1 assessed as inhibition of viral replication at 40 uM by cell-based assay; type: functional, organism-based

SMILES	IC50 [1] [µM]	Activity [2] [%]	further results
COc1cccc(/C=C2\NC(=O)NC2=O)c1-c1ccc(OC(=O)Nc2ccccc2)cc1	28.1		
NNC(=O)c1cccc(Cn2cc(Br)c([N+](=O)[O-])n2)c1	> 100	94.6	
CC(Oc1ccc(C(C)(C)C)cc1)C(=O)NN (centres undefined)	> 100	70.4	
COc1cc(NC(=O)C2CC(=O)N=C(N)S2)cc(OC)c1 (centres undefined)	> 100	74.5	
CSCCC(NS(=O)(=O)c1ccc2c(c1)NC(=O)C(C)O2)C(=O)O (centres undefined)	> 100	80.2	
Cc1nc(N)sc1C(=O)N/N=C\c1ccc(O)c([N+](=O)[O-])c1	> 100	55	
NC(=O)N(CCC(=O)O)c1ccc(Br)cc1	> 100	84.5	
C[S+]([O-])CCC(NS(=O)(=O)c1ccccc1)C(=O)O (centres undefined)	> 100	86	
Cc1cccc(OCC(=O)NC(Cc2ccccc2)C(=O)O)c1 (centres undefined)	> 100	87.2	
CC(C)c1ccc(O)c(=O)c(O)c1 [BETA-THUJAPLICINOL]			IC50 [3]: 0.1 µM; IC50 [4]: 0.21 µM; IC50 [5]: 0.14 µM; Ratio IC50 [6]: 0.5; Ratio IC50 [7]: 0.85; Ratio IC50 [8]: 1.05; Ratio IC50 [9]: 0.7; IC50 [10]: 0.17 µM
O=C(O)CCCC(=O)NC1CCCCCCC1	> 100	76.3	
O=C(CSc1nc2ccccc2o1)Nc1ncn[nH]1	> 100	82.7	
CCOc1cccc(/C=C2\SC(=O)NC2=O)c1O	> 100	60	
O=C1Nc2ccccc2/C1=N\NC(=O)c1ccc(O)cc1O	36.4		
O=C(N/N=C\c1cc([N+](=O)[O-])c(O)cc1O)c1ccccc1O	49.9		
O=C(OCCOCn1cc(Br)c(=O)[nH]c1=O)c1ccccc1	> 100	69.1	
O=C1NC(=O)/C(=C/c2ccc(Cl)c(Cl)c2)S1	> 100	80.5	
CCCc1cc2c(cc1/C=C1\NC(=O)NC1=O)OCO2	91.6		
CCOc1ccc(/C=C2\NC(=O)NC2=O)c(Cl)c1OC	84.2		
COc1ccccc1NC(=O)C1CCCCC1(C)C(=O)O (centres undefined)	61.2		
CCOc1cc(/C=C2\NC(=O)NC2=O)c(Cl)cc1OC	> 100	70	
CCOC(=O)C12CC(OC3CCCCC3)C1(c1ccccc1)NC(=O)C2=O (centres undefined)	> 100	80.4	

SMILES	IC50 [1] [µM]	Activity [2] [%]	further results
COC(=O)c1c(-c2cccs2)csc1NC(=O)C1CC=CCC1C(=O)O (centres undefined)	> 100	93	
CCCOC(=O)CNc1n[nH]c(=O)[nH]c1=O	> 100	89.1	
Cc1cc(/C=C2\SC(N)=NC2=O)c(C)n1-c1ccc(F)cc1	12.3		Activity [11]: inactive
O=C(O)COc1ccc(/C=C2\NC(=O)NC2=O)cc1I	> 100	67.5	
CC(=O)c1cc2c(cc1NC(=O)CCC(=O)O)OCO2	> 100	89.5	
Cc1cc(/C=C2\NC(=O)NC2=O)cc(C)c1OCc1cccc([N+](=O)[O-])c1	17.8		
Cc1cc(/C=C2\SC(=N)NC2=O)c(C)n1-c1ccc(Cl)cc1	16.1		Activity [11]: inactive
NNC(=O)C12CC3CC(C1)CC(n1cnc(Cl)n1)(C3)C2	> 100	73.4	
O=C(O)CC1CSc2ccccc2NC1=O (centres undefined)	> 100	76.5	
CCCCC(CC)CN1C(=O)C(O)=C(C(C)=O)C1c1ccco1 (centres undefined)	> 100	77.5	
COc1cc(N2CCCC2)c(OC)cc1/C=C1/NC(=O)NC1=O	9.35		IC50 [3]: > 300 µM; inhibition [12]: inactive; IC50 [4]: 20.5 µM; IC50 [5]: 11 µM; Ratio IC50 [6]: > 32; Ratio IC50 [7]: 3.5; Ratio IC50 [8]: 2.2; Activity [11]: Active; Ratio IC50 [9]: 1.2; IC50 [10]: 32.5 µM
CCC(C)Oc1ccc(/C=C2\NC(=O)NC2=O)cc1 (centres undefined)	52.8		
COc1cc(/C=N/NC(=O)COc2cccc(C)c2)c(O)c([N+](=O)[O-])c1	> 100	59.4	
O=C(O)C1Sc2[nH]c(=O)sc2C2c3ccccc3OC(=O)C12 (centres undefined)	> 100	80	
CC1=C(C(=O)O)N2C(=O)C(NC(=O)c3ccn(C)n3)C2SC1 (centres undefined)	> 100	80	
Cc1ccc(C2CC2C(=O)NN)cc1 (centres undefined)	> 100	83.5	
CCN1C(=O)/C(=C/c2ccc(O)c([N+](=O)[O-])c2)SC1=S	> 100	65.5	
Cc1ccc(C2NC(=O)C(O)=C2C(=O)c2cccs2)cc1 (centres undefined)	> 100	81.8	
Cc1cc(/C=C2\NC(=O)NC2=O)c(C)n1-c1ccc(OCc2ccc(Cl)cc2Cl)cc1	8.73		Activity [11]: inactive
CCOc1ccc(/C=C2\SC(=O)NC2=O)cc1OCc1ccc(Cl)c(Cl)c1	5.17		IC50 [3]: > 300 µM; inhibition [12]: inactive; IC50 [4]: 12.5 µM; IC50 [5]: 7.01 µM; Ratio IC50 [6]: > 59; Ratio IC50 [7]: 5.3; Ratio IC50 [8]: 2.5; Activity [11]: inactive; Ratio IC50 [9]: 1.4; IC50 [10]: 26.7 µM
COc1ccccc1/C=C/CN1CCNC(=O)C1CC(=O)O (centres undefined)	> 100	83.7	
CCc1nnc(NC(=O)C(=O)NCCOC(=O)c2ccccc2)s1	> 100	77.9	
